# Key:
# Bacillus subtilis = test: Antibacterial activity against Bacillus subtilis 19659 assessed as growth inhibition measured for 3 days by broth microdilution method; type: functional
# Summary of the method: (§1)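 MIC by broth microdilution against a panel of Gram-positive and Gram-negative strains (ATCC-type numbers where given). Run in triplicate on three different days.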
# Staphylococcus aureus = test: Antibacterial activity against Staphylococcus aureus 13709 assessed as growth inhibition measured for 3 days by broth microdilution method; type: functional; summary of the method: as §1
# Enterococcus faecalis = test: Antibacterial activity against Enterococcus faecalis 19433 assessed as growth inhibition measured for 3 days by broth microdilution method; type: functional; summary of the method: as §1
# Mus musculus [1] = test: Cmax in CD1 mouse at 50 mg/kg, ip; type: ADME, organism-based; parameters: dose 50 mg/kg, route intraperitoneal; settings: in vivo
# Summary of the method: (§2)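 Female CD-1 mice, single intraperitoneal dose of 25, 50 or 100 mg/kg; the 50 mg/kg BID group was dosed twice. Plasma levels were followed over time to derive tmax, Cmax, half-life, Vz, clearance and AUC. Time above MIC was taken against a 2000 ng/mL plasma threshold.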
# Salmonella enterica = test: Antibacterial activity against Salmonella enterica assessed as growth inhibition measured for 3 days by broth microdilution method; type: functional; summary of the method: as §1
# Bacillus atrophaeus = test: Antibacterial activity against Bacillus atrophaeus assessed as growth inhibition measured for 3 days by broth microdilution method; type: functional; summary of the method: as §1
# [2] = Clearance in CD1 mouse at 25 mg/kg, ip; type: ADME, organism-based; parameters: dose 25 mg/kg, route intraperitoneal; settings: in vivo
# Summary of the method: (§3)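 Female CD-1 mice received the test compound intraperitoneally, either as a single dose (25, 50 or 100 mg/kg) or as 50 mg/kg BID. Exposure was followed over time, and clearance was reported in mL/h/kg together with tmax, Cmax, half-life, VZ and AUC.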
# Pseudomonas aeruginosa = test: Antibacterial activity against Pseudomonas aeruginosa assessed as growth inhibition measured for 3 days by broth microdilution method; type: functional; summary of the method: as §1
# Mus musculus [3] = test: Tmax in CD1 mouse at 100 mg/kg, ip; type: ADME, organism-based; parameters: dose 100 mg/kg, route intraperitoneal; settings: in vivo; summary of the method: as §2
# Acinetobacter baumannii = test: Antibacterial activity against Acinetobacter baumannii assessed as growth inhibition measured for 3 days by broth microdilution method; type: functional; summary of the method: as §1
# Mus musculus [4] = test: AUC in CD1 mouse at 50 mg/kg, ip bid; type: ADME, organism-based, Plasma; parameters: dose 50 mg/kg, route intraperitoneal; settings: in vivo; summary of the method: as §2
# Mus musculus [5] = test: Toxicity in CD1 mouse assessed as mortality at < 100 mg/kg, ip; type: organism-based; parameters: dose 100 mg/kg, route intraperitoneal; settings: in vivo
# Summary of the method: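 Female CD-1 mice were given the compound intraperitoneally in the PK dose groups. Mortality and clinical observations were recorded.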
# Streptococcus agalactiae = test: Antibacterial activity against Streptococcus agalactiae 12386 assessed as growth inhibition measured for 3 days by broth microdilution method; type: functional; settings: Streptococcus agalactiae, 12386, 72 h; summary of the method: as §1
# [6] = Aqueous solubility of the compound; type: physicochemical; settings: buffer
# [7] = Clearance in CD1 mouse at 50 mg/kg, ip; type: ADME, organism-based; parameters: dose 50 mg/kg, route intraperitoneal; settings: in vivo; summary of the method: as §3
# Mus musculus [8] = test: Apparent volume of distribution in CD1 mouse at 100 mg/kg, ip; type: ADME, organism-based; parameters: dose 100 mg/kg, route intraperitoneal; settings: in vivo; summary of the method: as §2
# Enterococcus faecium = test: Antibacterial activity against Enterococcus faecium 6569 assessed as growth inhibition measured for 3 days by broth microdilution method; type: functional; summary of the method: as §1
# Mus musculus [9] = test: T>MIC in CD1 mouse at 25 mg/kg, ip; settings: route intraperitoneal; summary of the method: as §2
# Mus musculus [10] = test: AUC in CD1 mouse at 25 mg/kg, ip; type: ADME, organism-based, Plasma; parameters: dose 25 mg/kg, route intraperitoneal; settings: in vivo; summary of the method: as §2
# [11] = tested on: Staphylococcus epidermidis; test: Antibacterial activity against Staphylococcus epidermidis 13518 assessed as growth inhibition measured for 3 days by broth microdilution method; type: functional; settings: Staphylococcus epidermidis, 13518, 72 h; summary of the method: as §1
# [12] = Clearance in CD1 mouse at 50 mg/kg, ip bid; type: ADME, organism-based; parameters: dose 50 mg/kg, route intraperitoneal; settings: in vivo; summary of the method: as §3
# [13] = Chemical stability in aqueous solution assessed as compound isomerization/degradation at pH 10 after 3 days by HPLC/NMR analysis; type: physicochemical; settings: buffer, pH 10, 72 h
# Mus musculus [14] = test: Half life in CD1 mouse at 50 mg/kg, ip; type: ADME, organism-based; parameters: dose 50 mg/kg, route intraperitoneal; settings: in vivo; summary of the method: as §2
# Mus musculus [15] = test: Apparent volume of distribution in CD1 mouse at 25 mg/kg, ip; type: ADME, organism-based; parameters: dose 25 mg/kg, route intraperitoneal; settings: in vivo; summary of the method: as §2
# Mus musculus [16] = test: Half life in CD1 mouse at 100 mg/kg, ip; type: ADME, organism-based; parameters: dose 100 mg/kg, route intraperitoneal; settings: in vivo; summary of the method: as §2
# Escherichia coli = test: Antibacterial activity against Escherichia coli assessed as growth inhibition measured for 3 days by broth microdilution method; type: functional; summary of the method: as §1
# [17] = Inhibition of Bacillus anthracis UDP-GlcNAc 2-epimerase using UDP-GlcNAc as substrate preincubated for 15 mins by UDP-ManNAc dehydrogenase-coupled assay
# Mus musculus [18] = test: T>MIC in CD1 mouse at 50 mg/kg, ip bid; settings: route intraperitoneal; summary of the method: as §2
# Proteus mirabilis = test: Antibacterial activity against Proteus mirabilis assessed as growth inhibition measured for 3 days by broth microdilution method; type: functional; summary of the method: as §1
# Mus musculus [19] = test: Tmax in CD1 mouse at 25 mg/kg, ip; type: ADME, organism-based; parameters: dose 25 mg/kg, route intraperitoneal; settings: in vivo; summary of the method: as §2
# Mus musculus [20] = test: Half life in CD1 mouse at 25 mg/kg, ip; type: ADME, organism-based; parameters: dose 25 mg/kg, route intraperitoneal; settings: in vivo; summary of the method: as §2
# Shigella sonnei = test: Antibacterial activity against Shigella sonnei assessed as growth inhibition measured for 3 days by broth microdilution method; type: functional; summary of the method: as §1
# Mus musculus [21] = test: AUC in CD1 mouse at 50 mg/kg, ip; type: ADME, organism-based, Plasma; parameters: dose 50 mg/kg, route intraperitoneal; settings: in vivo; summary of the method: as §2
# Mus musculus [22] = test: T>MIC in CD1 mouse at 50 mg/kg, ip; settings: route intraperitoneal; summary of the method: as §2
# [23] = Clearance in CD1 mouse at 100 mg/kg, ip; type: ADME, organism-based; parameters: dose 100 mg/kg, route intraperitoneal; settings: in vivo; summary of the method: as §3
# Mus musculus [24] = test: Apparent volume of distribution in CD1 mouse at 50 mg/kg, ip; type: ADME, organism-based; parameters: dose 50 mg/kg, route intraperitoneal; settings: in vivo; summary of the method: as §2
# Mus musculus [25] = test: Cmax in CD1 mouse at 25 mg/kg, ip; type: ADME, organism-based; parameters: dose 25 mg/kg, route intraperitoneal; settings: in vivo; summary of the method: as §2
# Mus musculus [26] = test: Tmax in CD1 mouse at 50 mg/kg, ip; type: ADME, organism-based; parameters: dose 50 mg/kg, route intraperitoneal; settings: in vivo; summary of the method: as §2
# Candida albicans = test: Antifungal activity against Candida albicans assessed as growth inhibition measured for 3 days by broth microdilution method; type: functional; settings: 72 h
# Mus musculus [27] = test: Cmax in CD1 mouse at 100 mg/kg, ip; type: ADME, organism-based; parameters: dose 100 mg/kg, route intraperitoneal; settings: in vivo; summary of the method: as §2
# Mus musculus [28] = test: T>MIC in CD1 mouse at 100 mg/kg, ip; settings: route intraperitoneal; summary of the method: as §2
# Mus musculus [29] = test: Tmax in CD1 mouse at 50 mg/kg, ip bid; type: ADME, organism-based; parameters: dose 50 mg/kg, route intraperitoneal; settings: in vivo; summary of the method: as §2
# Mus musculus [30] = test: Apparent volume of distribution in CD1 mouse at 50 mg/kg, ip bid; type: ADME, organism-based; parameters: dose 50 mg/kg, route intraperitoneal; settings: in vivo; summary of the method: as §2
# Mus musculus [31] = test: Cmax in CD1 mouse at 50 mg/kg, ip bid; type: ADME, organism-based; parameters: dose 50 mg/kg, route intraperitoneal; settings: in vivo; summary of the method: as §2
# Mus musculus [32] = test: AUC in CD1 mouse at 100 mg/kg, ip; type: ADME, organism-based, Plasma; parameters: dose 100 mg/kg, route intraperitoneal; settings: in vivo; summary of the method: as §2
# Serratia marcescens = test: Antibacterial activity against Serratia marcescens assessed as growth inhibition measured for 3 days by broth microdilution method; type: functional; summary of the method: as §1
# Mus musculus [33] = test: Half life in CD1 mouse at 50 mg/kg, ip bid; type: ADME, organism-based; parameters: dose 50 mg/kg, route intraperitoneal; settings: in vivo; summary of the method: as §2
# [34] = Bacillus subtilis, 19659, 72 h, read-out: MIC
# [35] = Staphylococcus aureus, 13709, 72 h, read-out: MIC
structure (smiles),measurement,setting,value
O=C(O)[C@@H](Cc1ccccc1)N1C(=O)/C(=C/c2ccc(-c3ccc(Cl)c(Cl)c3)o2)NC1=S,MIC,Bacillus subtilis; [34],6.8 µM
same,MIC,Staphylococcus aureus; [35],6.8 µM
O=C(O)[C@H](Cc1ccccc1)N1C(=O)/C(=C/c2ccc(-c3ccc(Cl)c(Cl)c3)o2)NC1=S,MIC,Bacillus subtilis; [34],6.8 µM
same,MIC,Staphylococcus aureus; [35],6.8 µM
O=C(O)[C@@H](Cc1ccccc1)N1C(=O)/C(=C\c2ccc(-c3ccc(Cl)c(Cl)c3)o2)NC1=S,MIC,Bacillus subtilis; [34],6.8 µM
same,MIC,Staphylococcus aureus; [35],6.8 µM
O=C(O)[C@H](Cc1ccccc1)N1C(=O)/C(=C\c2ccc(-c3ccc(Cl)c(Cl)c3)o2)NC1=S,MIC,Bacillus subtilis,6.8 µM
same,MIC,Staphylococcus aureus,6.8 µM
O=C([O-])[C@H](Cc1ccccc1)N1C(=O)/C(=C\c2ccc(-c3ccc(Cl)c(Cl)c3)o2)NC1=S.[Na+],MIC,Enterococcus faecalis,15.6 µM
same,Cmax,Mus musculus [1],140 µg/mL
same,MIC,Salmonella enterica,> 25 µM
same,MIC,Bacillus atrophaeus,7.8 µM
same,CL/F,[2],2.33 mL/min/kg
same,MIC,Pseudomonas aeruginosa,> 25 µM
same,Tmax,Mus musculus [3],4.8 min
same,MIC,Acinetobacter baumannii,> 25 µM
same,AUC,Mus musculus [4],1050 µg·h/mL
same,Activity,Mus musculus [5],Non-toxic
same,MIC,Streptococcus agalactiae,3.9 µM
same,solubility,[6],soluble
same,CL/F,[7],1.67 mL/min/kg
same,Vz,Mus musculus [8],0.18 L/kg
same,MIC,Enterococcus faecium,15.6 µM
same,T>MIC,Mus musculus [9],10.6 h
same,AUC,Mus musculus [10],170 µg·h/mL
same,MIC,[11],2 µM
same,CL/F,[12],0.783 mL/min/kg
same,Stability,[13],Stable
same,t1/2,Mus musculus [14],2.3 h
same,Vz,Mus musculus [15],0.5 L/kg
same,t1/2,Mus musculus [16],2.2 h
same,MIC,Escherichia coli,> 25 µM
same,Ki,[17],82 µM
same,T>MIC,Mus musculus [18],18.3 h
same,MIC,Proteus mirabilis,> 25 µM
same,Tmax,Mus musculus [19],4.8 min
same,t1/2,Mus musculus [20],2.4 h
same,MIC,Shigella sonnei,> 25 µM
same,AUC,Mus musculus [21],480 µg·h/mL
same,T>MIC,Mus musculus [22],14.6 h
same,CL/F,[23],0.917 mL/min/kg
same,Vz,Mus musculus [24],0.34 L/kg
same,Cmax,Mus musculus [25],68 µg/mL
same,Tmax,Mus musculus [26],0.5 h
same,MIC,Candida albicans,> 25 µM
same,Cmax,Mus musculus [27],490 µg/mL
same,T>MIC,Mus musculus [28],19.4 h
same,Tmax,Mus musculus [29],3.08 h
same,Vz,Mus musculus [30],0.24 L/kg
same,Cmax,Mus musculus [31],320 µg/mL
same,AUC,Mus musculus [32],1800 µg·h/mL
same,MIC,Serratia marcescens,> 25 µM
same,t1/2,Mus musculus [33],3.4 h

# Source: ChEMBL document CHEMBL3098130, “Discovery of Novel Putative Inhibitors of UDP-GlcNAc 2-Epimerase as Potent Antibacterial Agents” (ACS Med Chem Lett, 2013)
